Data: ChEMBL document CHEMBL3046181 (Molecules, 2013)

Tests used:
Spinacia oleracea [1] = assay: Inhibition of hill reaction in Spinacia oleracea (spinach) chloroplast; type: functional
Trifolium alexandrinum [2] = assay: Herbicidal activity against Trifolium alexandrinum assessed as inhibition of seed germination after 5 days; conditions: 120 h
Triticum aestivum [3] = assay: Herbicidal activity against Triticum vulgare var. Salamanca (wheat) assessed as inhibition of seed respiration at 10 to 50 uM by Clark's electrode method; type: functional, organism-based; conditions: TDE = time-dependent effect
Procedure, shortened: (§1)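 Seeds imbibed in 10 mL water on filter paper in Petri dishes, with compound at 10–50 μM (dissolved in MeOH, final MeOH under 1%); controls received the same water and MeOH. O2 uptake was measured polarographically after 5, 24, 48 and 72 h of imbibition, and consumption rate was calculated. IC50 at 72 h was derived by probit/linear regression. Replicate experiments, means ± S.E.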

Lolium multiflorum [4] = assay: Post-emergent herbicidal activity against Lolium multiflorum (Italian ryegrass) assessed as dry biomass at 60 uM after 14 days relative to control; type: functional
Procedure, shortened: (§2)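 Plants were grown 18 days in a greenhouse, then sprayed with compound dissolved in MeOH with Tween 20 and maize oil. Controls were sprayed with distilled water containing the same MeOH, Tween 20 and maize oil. Dry biomass of all leaves was weighed 14 days after spraying, and differences from control were judged by Student's t-test (p < 0.05).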

Physalis ixocarpa [5] = assay: Herbicidal activity against Physalis ixocarpa assessed as inhibition of seed germination at 50 uM after 5 days; type: functional; conditions: 120 h
Procedure, shortened: (§3)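 Seeds were placed on filter paper in Petri dishes (20 seeds for T. vulgare) and wetted with deionized water or test solution. Compound was given in MeOH at under 1%, and controls held matching MeOH. Three replicate experiments were run. Germination was scored as 1 mm root extrusion, and root and shoot length were measured on all germinated seeds. Student's t-test was used, and IC50 values came from probit analysis.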

Triticum aestivum [6] = assay: Post-emergent herbicidal activity against Triticum vulgare var. Salamanca (wheat) assessed as dry biomass at 20 uM after 14 days relative to control; type: functional; procedure, shortened: as §2
Trifolium alexandrinum [7] = assay: Post-emergent herbicidal activity against Trifolium alexandrinum assessed as dry biomass at 40 uM after 14 days relative to control; type: functional; procedure, shortened: as §2
Lolium multiflorum [8] = assay: Herbicidal activity against Lolium multiflorum (Italian ryegrass) assessed as inhibition of seed respiration at 10 to 50 uM by Clark's electrode method; type: functional, organism-based; conditions: TDE = time-dependent effect; procedure, shortened: as §1
Lolium multiflorum [9] = assay: Post-emergent herbicidal activity against Lolium multiflorum (Italian ryegrass) assessed as dry biomass at 20 uM after 14 days relative to control; type: functional; procedure, shortened: as §2
Trifolium alexandrinum [10] = assay: Herbicidal activity against Trifolium alexandrinum assessed as inhibition of seed respiration at 10 to 50 uM by Clark's electrode method; type: functional, organism-based; conditions: TDE = time-dependent effect; procedure, shortened: as §1
Trifolium alexandrinum [11] = assay: Herbicidal activity against Trifolium alexandrinum assessed as inhibition of shoot elongation after 5 days; conditions: 120 h
Lolium multiflorum [12] = assay: Herbicidal activity against Lolium multiflorum (Italian ryegrass) assessed as inhibition of seed germination after 5 days; conditions: 120 h
Trifolium alexandrinum [13] = assay: Herbicidal activity against Trifolium alexandrinum assessed as inhibition of root elongation after 5 days; conditions: 120 h
Lolium multiflorum [14] = assay: Herbicidal activity against Lolium multiflorum (Italian ryegrass) assessed as inhibition of root elongation after 5 days; conditions: 120 h
Trifolium alexandrinum [15] = assay: Post-emergent herbicidal activity against Trifolium alexandrinum assessed as dry biomass at 20 uM after 14 days relative to control; type: functional; procedure, shortened: as §2
Trifolium alexandrinum [16] = assay: Post-emergent herbicidal activity against Trifolium alexandrinum assessed as dry biomass at 60 uM after 14 days relative to control; type: functional; procedure, shortened: as §2
Physalis ixocarpa [17] = assay: Herbicidal activity against Physalis ixocarpa assessed as inhibition of shoot elongation after 5 days; conditions: 120 h
Trifolium alexandrinum [18] = assay: Herbicidal activity against Trifolium alexandrinum assessed as inhibition of seed respiration after 5 to 72 hr by Clark's electrode method; type: functional, organism-based; procedure, shortened: as §1
Lolium multiflorum [19] = assay: Herbicidal activity against Lolium multiflorum (Italian ryegrass) assessed as inhibition of shoot elongation after 5 days; conditions: 120 h
Physalis ixocarpa [20] = assay: Herbicidal activity against Physalis ixocarpa assessed as inhibition of seed respiration after 72 hr by Clark's electrode method; type: functional, organism-based
Procedure, shortened: (§4)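 Seeds were imbibed in 10 mL water in Petri dishes with compound at 10–50 μM, as in the germination set-up. O2 uptake was measured after 5, 24, 48 and 72 h with an oxygen electrode, where O2-reduction current was converted to voltage. Consumption rate was calculated, with replicates as mean ± S.E. IC50 came from probit analysis.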

Physalis ixocarpa [21] = assay: Herbicidal activity against Physalis ixocarpa assessed as inhibition of seed germination after 5 days; conditions: 120 h
Lolium multiflorum [22] = assay: Post-emergent herbicidal activity against Lolium multiflorum (Italian ryegrass) assessed as dry biomass at 40 uM after 14 days relative to control; type: functional; procedure, shortened: as §2
Triticum aestivum [23] = assay: Herbicidal activity against Triticum vulgare var. Salamanca (wheat) assessed as inhibition of shoot elongation after 4 days; conditions: 96 h
Triticum aestivum [24] = assay: Herbicidal activity against Triticum vulgare var. Salamanca (wheat) assessed as inhibition of seed respiration after 5 to 72 hr by Clark's electrode method; type: functional, organism-based; procedure, shortened: as §1
Spinacia oleracea [25] = assay: Inhibition of light reaction of photosynthesis in Spinacia oleracea (spinach) chloroplast; type: functional
Triticum aestivum [26] = assay: Post-emergent herbicidal activity against Triticum vulgare var. Salamanca (wheat) assessed as dry biomass at 60 uM after 14 days relative to control; type: functional; procedure, shortened: as §2
Physalis ixocarpa [27] = assay: Herbicidal activity against Physalis ixocarpa assessed as inhibition of root elongation after 5 days; conditions: 120 h
Triticum aestivum [28] = assay: Herbicidal activity against Triticum vulgare var. Salamanca (wheat) assessed as inhibition of seed germination after 4 days; conditions: 96 h
Lolium multiflorum [29] = assay: Herbicidal activity against Lolium multiflorum (Italian ryegrass) assessed as inhibition of seed respiration after 72 hr by Clark's electrode method; type: functional, organism-based; procedure, shortened: as §4
Triticum aestivum [30] = assay: Herbicidal activity against Triticum vulgare var. Salamanca (wheat) assessed as inhibition of seed respiration after 72 hr by Clark's electrode method; type: functional, organism-based; procedure, shortened: as §4
Triticum aestivum [31] = assay: Herbicidal activity against Triticum vulgare var. Salamanca (wheat) assessed as inhibition of root elongation after 4 days; conditions: 96 h
Triticum aestivum [32] = assay: Post-emergent herbicidal activity against Triticum vulgare var. Salamanca (wheat) assessed as dry biomass at 40 uM after 14 days relative to control; type: functional; procedure, shortened: as §2
Trifolium alexandrinum [33] = assay: Herbicidal activity against Trifolium alexandrinum assessed as inhibition of seed respiration after 72 hr by Clark's electrode method; type: functional, organism-based; procedure, shortened: as §4
Lolium multiflorum [34] = assay: Herbicidal activity against Lolium multiflorum (Italian ryegrass) assessed as inhibition of seed germination at 50 uM after 5 days; type: functional; conditions: 120 h; procedure, shortened: as §3
Physalis ixocarpa [35] = assay: Post-emergent herbicidal activity against Physalis ixocarpa assessed as dry biomass at 20 uM after 14 days relative to control; type: functional; procedure, shortened: as §2
Physalis ixocarpa [36] = assay: Herbicidal activity against Physalis ixocarpa assessed as inhibition of seed respiration at 10 to 50 uM by Clark's electrode method; type: functional, organism-based; conditions: TDE = time-dependent effect; procedure, shortened: as §1
Physalis ixocarpa [37] = assay: Post-emergent herbicidal activity against Physalis ixocarpa assessed as dry biomass at 40 uM after 14 days relative to control; type: functional; procedure, shortened: as §2
Physalis ixocarpa [38] = assay: Herbicidal activity against Physalis ixocarpa assessed as inhibition of seed respiration after 5 to 72 hr by Clark's electrode method; type: functional, organism-based; procedure, shortened: as §1
Lolium multiflorum [39] = assay: Herbicidal activity against Lolium multiflorum (Italian ryegrass) assessed as inhibition of seed respiration after 5 to 72 hr by Clark's electrode method; type: functional, organism-based; procedure, shortened: as §1
Physalis ixocarpa [40] = assay: Post-emergent herbicidal activity against Physalis ixocarpa assessed as dry biomass at 60 uM after 14 days relative to control; type: functional; procedure, shortened: as §2
[41] = Inhibition of mitochondrial complex 1 in Homo sapiens (human) T47D cells by Clark's electrode method; type: cell-based

## CCCCC[C@H]1CCCCCCCCCC(=O)O[C@H]2[C@H](O)[C@@H](CO)O[C@@H](O[C@H]3[C@H](O1)O[C@H](C)[C@H](O)[C@@H]3O)[C@@H]2O[C@@H]1O[C@@H](C)[C@H](OC(=O)[C@@H](C)CC)[C@@H](O[C@@H]2O[C@@H](C)[C@H](O)[C@@H](O)[C@H]2O)[C@H]1OC(=O)[C@@H](C)CC [TRICOLORIN A]
Spinacia oleracea [1]
  IC50: 5 µM
Trifolium alexandrinum [2]
  IC50: 16 µM
Triticum aestivum [3]
  inhibition: tde
Lolium multiflorum [4]
  Activity: 38%
Physalis ixocarpa [5]
  inhibition at 50 µM: 100%
Triticum aestivum [6]
  Activity: 82%
Trifolium alexandrinum [7]
  Activity: 83%
Lolium multiflorum [8]
  inhibition: tde
Lolium multiflorum [9]
  Activity: 91%
Trifolium alexandrinum [10]
  inhibition: tde
Trifolium alexandrinum [11]
  IC50: 12.7 µM
Lolium multiflorum [12]
  IC50: 16.1 µM
Trifolium alexandrinum [13]
  IC50: 18 µM
Lolium multiflorum [14]
  IC50: 15.3 µM
Trifolium alexandrinum [15]
  Activity: 87%
Trifolium alexandrinum [16]
  Activity: 63%
Physalis ixocarpa [17]
  IC50: 12.7 µM
Trifolium alexandrinum [18]
  inhibition: Dose-dependent effect
Lolium multiflorum [19]
  IC50: 12.3 µM
Physalis ixocarpa [20]
  IC50: 11.7 µM
Physalis ixocarpa [21]
  IC50: 13.8 µM
Lolium multiflorum [22]
  Activity: 53%
Triticum aestivum [23]
  IC50: 8.5 µM
Triticum aestivum [24]
  inhibition: Dose-dependent effect
Spinacia oleracea [25]
  UC50: 0.33 µM
Triticum aestivum [26]
  Activity: 67%
Physalis ixocarpa [27]
  IC50: 13.8 µM
Triticum aestivum [28]
  IC50: 25.7 µM
Lolium multiflorum [29]
  IC50: 8 µM
Triticum aestivum [30]
  IC50: 25.7 µM
Triticum aestivum [31]
  IC50: 24.1 µM
Triticum aestivum [32]
  Activity: 78%
Trifolium alexandrinum [33]
  IC50: 22.6 µM
Lolium multiflorum [34]
  inhibition at 50 µM: 100%
Physalis ixocarpa [35]
  Activity: 104%
Physalis ixocarpa [36]
  inhibition: tde
Physalis ixocarpa [37]
  Activity: 84%
Physalis ixocarpa [38]
  inhibition: Dose-dependent effect
Lolium multiflorum [39]
  inhibition: Dose-dependent effect
Physalis ixocarpa [40]
  Activity: 78%

## CC(C)(O)[C@H]1CC[C@](C)([C@@H](O)CC[C@](C)(O)[C@H]2CC[C@H]3O[C@@H]([C@]4(C)CC[C@@H](Br)C(C)(C)O4)CC[C@]3(C)O2)O1 [THYRSIFEROL]
[41]
  IC50: 3 µM

## C[n+]1ccc(-c2cc[n+](C)cc2)cc1.[Cl-].[Cl-] [PARAQUAT DICHLORIDE]
Lolium multiflorum [4]
  Activity: 32%
Triticum aestivum [6]
  Activity: 83%
Trifolium alexandrinum [7]
  Activity: 59%
Lolium multiflorum [9]
  Activity: 97%
Trifolium alexandrinum [15]
  Activity: 67%
Trifolium alexandrinum [16]
  Activity: 57%
Lolium multiflorum [22]
  Activity: 54%
Triticum aestivum [26]
  Activity: 67%
Triticum aestivum [32]
  Activity: 67%
Physalis ixocarpa [35]
  Activity: 96%
Physalis ixocarpa [37]
  Activity: 100%
Physalis ixocarpa [40]
  Activity: 84%
